Experimental data from different studies.
HTR1D: 5-hydroxytryptamine receptor 1D (HTR1D, Homo sapiens, UniProt P28221)

| SMILES | target | test | setting | quantity | value |
| --- | --- | --- | --- | --- | --- |
| Fc1ccc2onc(C3CCNCC3)c2c1 | Sodium-dependent serotonin transporter (Slc6a4, Rattus norvegicus, UniProt P31652) | ligand displacement, radioligand |  | Ki | > 10 µM |
| COC[C@H]1OC(=O)c2coc3c2[C@@]1(C)C1=C(C3=O)[C@@H]2CCC(=O)[C@@]2(C)C[C@H]1OC(C)=O | TGF-beta receptor type-2 (TGFBR2, Homo sapiens, UniProt P37173) | cell-free assay, competition with immobilised ligand |  | Kd | > 10 µM |
| COc1ccc(C(=O)CCN2CCN(c3ccccc3F)CC2)cc1 | HTR1D | ligand displacement, radioligand |  | Ki | 0.185 µM |
| CSCC[C@H](NC(=O)[C@@H]1CCCN1C(=O)CNC(=O)c1ccc2c(c1)C(=O)OC21c2ccc(O)cc2Oc2cc(O)ccc21)C(=O)N[C@@H](CCC(N)=O)C(=O)N[C@H](C(=O)N[C@@H](CO)C(=O)N[C@H](C(=O)N1CCC[C@H]1C(=O)N[C@@H](CCCCN)C(=O)N[C@@H](CC(N)=O)C(=O)NCC(=O)O)[C@@H](C)OP(=O)(O)O)[C@@H](C)O | Serine/threonine-protein kinase PLK2, polo-box (PLK2, Homo sapiens, UniProt Q9NYY3) | binding, FP |  | Kd | 0.0504 µM |
| OC(c1ccc(F)cc1)C(F)(F)CCN1CCC(O)(c2ccc(Cl)cc2)CC1 (racemic) | HTR1D | cell-free assay, radioligand |  | Ki | 4.88 µM |
| CC(C)Cc1ccc([C@@H](C)C(=O)O)cc1 | Histone acetyltransferase KAT2B (KAT2B, Homo sapiens, UniProt Q92831) | enzyme activity, inhibitor, mobility shift |  | IC50 | ~6000 µM |
| O=C(CCCCCCNC(=O)c1cnc(N(c2ccccc2)c2ccccc2)nc1)NO | ATP-dependent translocase ABCB1 (ABCB1, Homo sapiens, UniProt P08183) | ATPase activity, activator | cell membranes | EC50 | ~7.5 µM |
| C[C@H](N)Cn1ncc2ccc3c(c21)CCCO3 | HTR1D | ligand displacement, radioligand |  | Ki | 6.9 µM |
| CC(C)S[C@@H]1O[C@H](CO)[C@H](O)[C@H](O)[C@H]1O | Beta-galactosidase (lacZ, Escherichia coli K-12, UniProt P00722) | enzyme activity, inhibitor, fluorescence |  | Ki | 36 µM |
| Cn1cc(-c2cc(F)cc(N3CCn4c(cc5c4CCCC5)C3=O)c2CO)cc(Nc2ccc(N3CCN(C4COC4)CC3)cn2)c1=O | Tyrosine-protein kinase Yes (YES1, Homo sapiens, UniProt P07947) | enzyme activity, inhibitor, FRET |  | Ki | 0.637 µM |
| COc1ccccc1N1CCN(Cc2coc3c(Cl)cc(Cl)cc3c2=O)CC1 | HTR1D | ligand displacement, radioligand |  | Ki | 2.06 µM |
| CC(C)[C@H](NC(=O)[C@H](CCCNC(=N)N)NC(=O)N[C@@H](Cc1ccccc1)C(=O)O)C(=O)N[C@H](C=O)CCCNC(=N)N | Transmembrane protease serine 2 (TMPRSS2, Homo sapiens, UniProt O15393) | enzyme activity, inhibitor, fluorescence | pH 8 | IC50 | 0.38 µM |
| COc1ccccc1N1CCN(Cc2coc3ccc(C)cc3c2=O)CC1 | HTR1D | ligand displacement, radioligand |  | Ki | 0.464 µM |
| CC[C@H]1NC(=O)[C@@H]2CSC(=N2)[C@@H](Cc2ccccc2)N(C)C(=O)[C@@H]2CCCN2C(=O)[C@H](C(C)C)N(C)C(=O)[C@H](Cc2ccccc2)OC(=O)[C@H](C)[C@@H](C)NC(=O)[C@@H]([C@@H](C)O)NC(=O)[C@@H](CC(C)C)N(C)C(=O)[C@@H]2CSC1=N2 | Dipeptidyl peptidase 8 (Homo sapiens, UniProt Q6V1X1) | enzyme activity, inhibitor |  | IC50 | 11.5 µM |
| CSCC[C@H](NC(=O)[C@H](Cc1c[nH]c2ccccc12)NC(=O)CNC(=O)[C@H](Cc1ccc(O)cc1)NC(=O)[C@H](C)NC(=O)[C@@H](CCC(=O)O)NC(=O)CN1CCN(CC(=O)O)CCN(CC(=O)O)CCN(CC(=O)O)CC1)C(=O)N[C@@H](CC(=O)O)C(=O)N(C)[C@@H](Cc1ccccc1)C(N)=O | Gastrin/cholecystokinin type B receptor (Rattus norvegicus, UniProt P30553) | ligand displacement, radioligand |  | IC50 | 0.0226 µM |
| CCCCCc1cc(O)c2c(c1)OC(C)(CCC=C(C)C)C=C2 (stereo not shown) | Polyunsaturated fatty acid 5-lipoxygenase (ALOX5, Homo sapiens, UniProt P09917) | enzyme activity in cells, inhibitor |  | IC50 | 1.5 µM |
